Calls of active or inactive are those of the source. No cut-off for these calls is given here.
Legend:
SiHa [1] = experiment: Antiproliferative activity against human SiHa cells assessed as reduction in cell viability at 80 nM incubated for 48 hrs by EdU staining based laser scanning confocal microscopy; assay type: functional
Outline: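 Cells, 5×10^4, were seeded in 24-well plates and treated for 48 h. They were then labeled using an EdU Apollo 488 imaging kit with Hoechst 33342 nuclear stain and imaged by laser scanning confocal microscopy. Percent EdU-positive cells = EdU-positive/Hoechst-stained × 100%.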

[2] = tested on: Serine/threonine-protein kinase B-raf (Homo sapiens), P15056 [V600E]; experiment: Inhibition of recombinant human BRAF V599E mutant (416 to end residues) at 1 uM using myelin as substrate incubated for 40 mins in presence of [gamma-33P]-ATP by scintillation counting method relative to control
Sequence of Serine/threonine-protein kinase B-raf (Homo sapiens), P15056 [V600E] (P15056 whole entry V600E): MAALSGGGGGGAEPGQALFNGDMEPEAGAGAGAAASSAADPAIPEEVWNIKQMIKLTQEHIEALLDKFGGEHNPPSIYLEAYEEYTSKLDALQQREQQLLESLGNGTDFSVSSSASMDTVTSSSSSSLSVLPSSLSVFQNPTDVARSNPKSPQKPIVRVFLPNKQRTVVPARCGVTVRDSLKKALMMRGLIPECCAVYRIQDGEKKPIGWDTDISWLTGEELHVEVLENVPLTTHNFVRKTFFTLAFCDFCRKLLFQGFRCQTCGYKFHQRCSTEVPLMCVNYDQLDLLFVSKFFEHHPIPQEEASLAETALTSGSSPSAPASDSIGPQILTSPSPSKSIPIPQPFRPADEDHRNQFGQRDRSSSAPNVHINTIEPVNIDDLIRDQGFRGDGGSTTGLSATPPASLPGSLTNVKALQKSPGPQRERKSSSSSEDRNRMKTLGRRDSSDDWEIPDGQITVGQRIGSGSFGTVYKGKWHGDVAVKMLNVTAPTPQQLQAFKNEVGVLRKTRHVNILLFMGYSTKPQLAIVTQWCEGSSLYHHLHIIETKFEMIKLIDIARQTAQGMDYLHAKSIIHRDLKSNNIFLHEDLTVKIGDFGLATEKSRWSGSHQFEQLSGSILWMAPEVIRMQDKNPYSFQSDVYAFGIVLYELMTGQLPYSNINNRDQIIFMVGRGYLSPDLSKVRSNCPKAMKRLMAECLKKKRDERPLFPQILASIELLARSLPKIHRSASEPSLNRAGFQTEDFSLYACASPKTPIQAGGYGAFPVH
Outline: (§1)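 Kinase panel profiling at 1 μM performed by Eurofins KinaseProfiler; percent inhibition reported as mean of two independent experiments.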

[3] = VRT (0 to t) in Sprague-Dawley rat at 10 mg/kg, iv by HPLC-MS analysis; assay type: ADME, organism-based; details: in vivo
[4] = biological target: Leucine-rich repeat serine/threonine-protein kinase 2 (Homo sapiens) (UniProt Q5S007); experiment: Inhibition of recombinant human LRRK2 (970 to end residues) at 1 uM using RLGRDKYKTLRQIRQ as substrate incubated for 40 mins in presence of [gamma-33P]-ATP by scintillation counting method relative to control
MDA-MB-231 = experiment: Induction of apoptosis in human MDA-MB-231 cells assessed as decrease in Rb phosphorylation incubated for 48 hrs by Western blot analysis; assay type: functional, cell-based
Outline: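 Cells were treated for 48 h, washed three times with PBS, and lysed in RIPA buffer. Immunoblots used anti-Rb, anti-phospho-Rb, anti-Ki67 and anti-Bcl-2 (each 1:1000), with β-actin as loading control.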

[5] = biological target: Inhibitor of nuclear factor kappa-B kinase subunit beta (Homo sapiens) (UniProt O14920); experiment: Inhibition of recombinant human full length IKKbeta at 1 uM using peptide as substrate incubated for 40 mins in presence of [gamma-33P]-ATP by scintillation counting method relative to control
[6] = biological target: Receptor tyrosine-protein kinase erbB-4 (Homo sapiens) (UniProt Q15303); experiment: Inhibition of recombinant human ERBB4 (706 to 991 residues) at 1 uM using poly (Glu, Tyr) 4:1 as substrate incubated for 40 mins in presence of [gamma-33P]-ATP by scintillation counting method relative to control
Outline: (§2)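 Tested at a single 1 uM in an outsourced commercial kinase-profiling panel, read as percent inhibition. Each value is the mean of two independent experiments.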

[7] = Toxicity in NOD/SCID BALB/c mouse xenografted with human SiHa cells assessed as reduction in body weight at 20 to 40 mg/kg, po administered for 21 days; assay type: organism-based; details: in vivo, 504 h
[8] = biological target: Vascular endothelial growth factor receptor 2 (Homo sapiens, UniProt P35968); experiment: Inhibition of VEGFR2 in HUVEC cells assessed as reduction in VEGFR2 phosphorylation at 20 to 40 nM incubated for 48 hrs by Western blot analysis; assay type: cell-based
Sequence of Vascular endothelial growth factor receptor 2 (P35968 whole entry): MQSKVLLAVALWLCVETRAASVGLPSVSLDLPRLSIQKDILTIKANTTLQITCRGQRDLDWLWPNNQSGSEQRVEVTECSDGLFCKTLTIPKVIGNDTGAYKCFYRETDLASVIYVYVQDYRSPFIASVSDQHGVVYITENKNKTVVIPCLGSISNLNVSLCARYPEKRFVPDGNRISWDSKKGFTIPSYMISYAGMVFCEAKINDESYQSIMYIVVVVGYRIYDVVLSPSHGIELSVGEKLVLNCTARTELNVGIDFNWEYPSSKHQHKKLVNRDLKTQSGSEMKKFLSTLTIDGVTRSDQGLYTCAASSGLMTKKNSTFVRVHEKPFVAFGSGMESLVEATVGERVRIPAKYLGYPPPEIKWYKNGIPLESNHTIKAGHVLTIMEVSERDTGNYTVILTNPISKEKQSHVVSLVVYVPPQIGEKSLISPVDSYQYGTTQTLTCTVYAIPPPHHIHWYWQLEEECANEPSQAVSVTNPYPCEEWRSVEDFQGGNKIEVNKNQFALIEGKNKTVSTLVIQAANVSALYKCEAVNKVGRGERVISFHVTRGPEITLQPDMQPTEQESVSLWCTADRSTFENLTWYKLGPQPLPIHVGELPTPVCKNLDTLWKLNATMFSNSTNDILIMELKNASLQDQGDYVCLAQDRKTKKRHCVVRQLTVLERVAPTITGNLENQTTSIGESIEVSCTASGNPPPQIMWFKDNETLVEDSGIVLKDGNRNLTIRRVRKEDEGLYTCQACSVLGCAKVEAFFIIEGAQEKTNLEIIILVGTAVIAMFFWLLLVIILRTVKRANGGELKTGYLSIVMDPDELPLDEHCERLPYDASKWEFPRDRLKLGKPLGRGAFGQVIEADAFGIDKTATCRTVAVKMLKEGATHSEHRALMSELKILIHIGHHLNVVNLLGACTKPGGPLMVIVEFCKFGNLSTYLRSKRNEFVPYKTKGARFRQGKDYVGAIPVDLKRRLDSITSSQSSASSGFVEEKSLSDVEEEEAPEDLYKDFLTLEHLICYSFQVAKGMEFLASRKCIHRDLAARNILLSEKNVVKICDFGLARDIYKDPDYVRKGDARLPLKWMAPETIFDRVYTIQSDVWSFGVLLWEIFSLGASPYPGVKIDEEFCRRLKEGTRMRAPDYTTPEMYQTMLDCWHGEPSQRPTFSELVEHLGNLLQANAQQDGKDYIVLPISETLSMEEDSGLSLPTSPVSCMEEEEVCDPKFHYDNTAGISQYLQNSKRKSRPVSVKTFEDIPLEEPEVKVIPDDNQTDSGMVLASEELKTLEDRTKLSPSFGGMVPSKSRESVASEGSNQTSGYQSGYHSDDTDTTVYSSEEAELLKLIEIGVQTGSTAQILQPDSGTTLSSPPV
Outline: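 HUVECs were maintained in 1640 medium with 10% FBS. They were treated with graded concentrations for 48 h, PBS-washed and lysed in RIPA buffer. Immunoblots were probed for total and phospho VEGFR2, STAT3, Akt, Erk1 and Src, each at 1:1000. β-actin served as loading control.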

[9] = biological target: Serine/threonine-protein kinase MARK1 (Homo sapiens) (UniProt Q9P0L2); experiment: Inhibition of recombinant human MARK1 (2 to end residues) at 1 uM using KKKVSRSGLYRSPSMPENLNRPR as substrate incubated for 40 mins in presence of [gamma-33P]-ATP by scintillation counting method relative to control
Sequence of Serine/threonine-protein kinase MARK1 (Homo sapiens) (Q9P0L2 whole entry, looked up): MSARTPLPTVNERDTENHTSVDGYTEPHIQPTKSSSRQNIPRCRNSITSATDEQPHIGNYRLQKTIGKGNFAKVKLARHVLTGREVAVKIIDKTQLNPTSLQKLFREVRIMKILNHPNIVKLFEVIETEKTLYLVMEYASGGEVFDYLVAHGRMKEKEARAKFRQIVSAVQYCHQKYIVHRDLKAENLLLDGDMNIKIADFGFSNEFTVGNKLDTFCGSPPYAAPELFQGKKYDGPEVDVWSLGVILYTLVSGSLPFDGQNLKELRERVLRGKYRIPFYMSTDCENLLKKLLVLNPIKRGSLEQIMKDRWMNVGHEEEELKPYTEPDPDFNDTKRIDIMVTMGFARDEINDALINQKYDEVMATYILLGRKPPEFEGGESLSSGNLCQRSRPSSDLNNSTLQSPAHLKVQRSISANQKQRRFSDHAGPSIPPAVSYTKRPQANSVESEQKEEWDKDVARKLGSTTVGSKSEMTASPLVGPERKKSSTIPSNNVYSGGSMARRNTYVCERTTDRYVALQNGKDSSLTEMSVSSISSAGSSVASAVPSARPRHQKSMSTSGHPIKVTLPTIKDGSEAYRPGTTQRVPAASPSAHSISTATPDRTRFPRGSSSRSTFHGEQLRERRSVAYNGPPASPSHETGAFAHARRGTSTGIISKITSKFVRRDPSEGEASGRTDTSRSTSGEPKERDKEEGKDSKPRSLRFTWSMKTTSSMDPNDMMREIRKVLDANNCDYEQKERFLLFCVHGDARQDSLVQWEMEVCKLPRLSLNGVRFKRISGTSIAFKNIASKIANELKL

[10] = tested on: Platelet-derived growth factor receptor alpha (Homo sapiens), P16234 [V561D]; experiment: Inhibition of recombinant human PDGFRalpha V561D mutant (550 to end residues) at 1 uM using GGMEDIYFEFMGGKKK as substrate incubated for 40 mins in presence of [gamma-33P]-ATP by scintillation counting method relative to control; outline: as §2
Sequence of Platelet-derived growth factor receptor alpha (Homo sapiens), P16234 [V561D] (P16234 whole entry V561D): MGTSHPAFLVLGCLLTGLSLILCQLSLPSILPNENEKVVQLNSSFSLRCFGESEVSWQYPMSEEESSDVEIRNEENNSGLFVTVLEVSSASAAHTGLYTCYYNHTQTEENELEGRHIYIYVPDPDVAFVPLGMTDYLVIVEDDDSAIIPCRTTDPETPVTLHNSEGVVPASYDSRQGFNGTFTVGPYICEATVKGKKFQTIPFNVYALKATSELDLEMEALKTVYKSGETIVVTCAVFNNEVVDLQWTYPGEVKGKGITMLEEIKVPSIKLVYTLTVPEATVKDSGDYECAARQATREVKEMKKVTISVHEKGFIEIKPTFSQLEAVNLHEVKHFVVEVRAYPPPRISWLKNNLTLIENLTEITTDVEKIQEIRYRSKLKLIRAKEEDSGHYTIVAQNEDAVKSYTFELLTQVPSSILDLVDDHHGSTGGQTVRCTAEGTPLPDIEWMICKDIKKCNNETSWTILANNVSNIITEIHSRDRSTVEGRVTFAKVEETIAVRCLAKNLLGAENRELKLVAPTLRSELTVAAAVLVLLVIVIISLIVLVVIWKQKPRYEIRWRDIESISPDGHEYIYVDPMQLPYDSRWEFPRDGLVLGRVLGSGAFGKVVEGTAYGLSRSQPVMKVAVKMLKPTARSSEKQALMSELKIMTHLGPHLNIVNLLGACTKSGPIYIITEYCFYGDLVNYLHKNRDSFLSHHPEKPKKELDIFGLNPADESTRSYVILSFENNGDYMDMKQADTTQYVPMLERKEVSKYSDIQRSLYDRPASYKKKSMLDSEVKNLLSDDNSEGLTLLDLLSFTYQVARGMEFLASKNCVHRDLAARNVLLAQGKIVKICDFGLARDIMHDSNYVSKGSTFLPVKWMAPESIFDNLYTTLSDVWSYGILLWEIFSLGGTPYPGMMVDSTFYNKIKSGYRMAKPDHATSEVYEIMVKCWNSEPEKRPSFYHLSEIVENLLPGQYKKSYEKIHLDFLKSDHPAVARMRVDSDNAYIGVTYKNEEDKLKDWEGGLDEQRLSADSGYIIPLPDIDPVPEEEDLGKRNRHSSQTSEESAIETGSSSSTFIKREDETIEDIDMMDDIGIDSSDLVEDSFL

[11] = biological target: Protein kinase C alpha type (Homo sapiens) (UniProt P17252); experiment: Inhibition of recombinant human full length PKCalpha at 1 uM using histone H1 as substrate incubated for 40 mins in presence of [gamma-33P]-ATP by scintillation counting method relative to control
[12] = biological target: Serine/threonine-protein kinase SIK3 (Homo sapiens) (UniProt Q9Y2K2); experiment: Inhibition of recombinant human SIK3 (1 to 307 residues) at 1 uM using KKKVSRSGLYRSPSMPENLNRPR as substrate incubated for 40 mins in presence of [gamma-33P]-ATP by scintillation counting method relative to control
[13] = biological target: Beta-adrenergic receptor kinase 1 (Homo sapiens) (UniProt P25098); experiment: Inhibition of recombinant human full length GRK2 at 1 uM using casein as substrate incubated for 40 mins in presence of [gamma-33P]-ATP by scintillation counting method relative to control; outline: as §2
[14] = biological target: Casein kinase I isoform gamma-1 (Homo sapiens) (UniProt Q9HCP0); experiment: Inhibition of recombinant human CK1gamma1 (25 to 355 residues) at 1 uM using KRRRALS(p)VAS as substrate incubated for 40 mins in presence of [gamma-33P]-ATP by scintillation counting method relative to control; outline: as §1
[15] = biological target: CDK6/cyclin D3 (Homo sapiens) (UniProt P30281+Q00534); experiment: Inhibition of recombinant human full length CDK6/cyclinD3 at 1 uM using histone H1 as substrate incubated for 40 mins in presence of [gamma-33P]-ATP by scintillation counting method relative to control; assay type: protein-complex assay
CDK4/Cyclin D3 = CDK4/Cyclin D3 (Homo sapiens, UniProt P11802); experiment: Inhibition of recombinant full length human CDK4/Cyclin D3 using Rb-fragmen as substrate incubated for 40 mins by [gamma-33P]-ATP based radiometric assay; assay type: protein-complex assay
[16] = biological target: Serine/threonine-protein kinase TAO1 (Homo sapiens) (UniProt Q7L7X3); experiment: Inhibition of recombinant human TAO1 (1 to 327 residues) at 1 uM using myelin basic protein as substrate incubated for 40 mins in presence of [gamma-33P]-ATP by scintillation counting method relative to control
Sequence of Serine/threonine-protein kinase TAO1 (Homo sapiens) (Q7L7X3 whole entry, the tested form may be a part): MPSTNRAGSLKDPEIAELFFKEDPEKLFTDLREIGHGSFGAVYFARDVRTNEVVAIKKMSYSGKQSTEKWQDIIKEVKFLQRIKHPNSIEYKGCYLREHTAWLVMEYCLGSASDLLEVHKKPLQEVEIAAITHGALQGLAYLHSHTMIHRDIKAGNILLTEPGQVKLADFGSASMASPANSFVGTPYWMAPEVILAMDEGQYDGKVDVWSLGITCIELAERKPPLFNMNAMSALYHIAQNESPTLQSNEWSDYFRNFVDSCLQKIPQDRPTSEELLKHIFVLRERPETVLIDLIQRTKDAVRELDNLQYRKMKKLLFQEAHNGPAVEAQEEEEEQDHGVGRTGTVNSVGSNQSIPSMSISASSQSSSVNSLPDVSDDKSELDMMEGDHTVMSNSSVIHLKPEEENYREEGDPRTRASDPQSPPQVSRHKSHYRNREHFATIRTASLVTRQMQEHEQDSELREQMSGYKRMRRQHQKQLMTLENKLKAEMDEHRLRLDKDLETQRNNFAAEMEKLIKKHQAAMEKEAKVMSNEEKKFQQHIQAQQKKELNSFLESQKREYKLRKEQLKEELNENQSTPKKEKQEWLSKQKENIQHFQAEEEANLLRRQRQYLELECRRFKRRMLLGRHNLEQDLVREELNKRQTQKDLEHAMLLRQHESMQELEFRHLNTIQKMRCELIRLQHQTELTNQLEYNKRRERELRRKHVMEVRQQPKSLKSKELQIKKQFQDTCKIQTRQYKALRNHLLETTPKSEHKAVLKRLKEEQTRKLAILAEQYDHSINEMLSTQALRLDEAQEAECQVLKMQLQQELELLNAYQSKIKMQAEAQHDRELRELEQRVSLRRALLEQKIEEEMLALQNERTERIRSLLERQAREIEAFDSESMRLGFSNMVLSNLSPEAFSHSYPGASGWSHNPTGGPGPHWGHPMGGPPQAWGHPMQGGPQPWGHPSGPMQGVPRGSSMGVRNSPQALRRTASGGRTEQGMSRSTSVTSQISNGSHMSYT

SiHa [17] = experiment: Induction of apoptosis in human SiHa cells assessed as decrease in Bcl2 expression at 40 to 80 nM incubated for 48 hrs by Western blot analysis; assay type: functional, cell-based
Outline: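 Cancer cells were exposed to graded concentrations for 48 h, washed three times in PBS and lysed in RIPA buffer. Immunoblots were probed with anti-Rb, anti-phospho-Rb, anti-Ki67 and anti-Bcl-2, each at 1:1000. β-actin served as loading control.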

[18] = Toxicity in BALB/c mouse assessed as toxic effects in spleen at 40 mg/kg, po administered for 48 hrs by hematoxylin and eosin staining method; details: in vivo

Compound	inhibition (SiHa [1])	inhibition [2]	VRT(t) [3]	inhibition [4]	Activity (MDA-MB-231)	inhibition [5]	inhibition [6]	Activity [7]	inhibition [8]	inhibition [9]	inhibition [10]	inhibition [11]	inhibition [12]	inhibition [13]	inhibition [14]	inhibition [15]	IC50 (CDK4/Cyclin D3)	inhibition [16]	Activity (SiHa [17])	Activity [18]
COc1cc2nccc(Oc3ccc(NC(=O)C4(C(=O)Nc5ccc(F)cc5)CC4)cc3)c2cc1OC [CABOZANTINIB]	Active	–	–	–	–	–	–	–	–	–	–	–	–	–	–	–	–	–	–	–
Cc1ccc(NC(=O)C2(C(=O)Nc3ccc(Nc4ncc(F)c(-c5cc(F)c6nc(C)n(C(C)C)c6c5)n4)cc3)CC2)cc1	–	45%	2 h	83%	Dose-dependent effect	11%	0%	Toxic	Active	74%	70%	70%	43%	0%	23%	94%	46 nM	2%	Active	Non-Toxic

From ChEMBL document CHEMBL4406821, “Novel dual inhibitors targeting CDK4 and VEGFR2 synergistically suppressed cancer progression and angiogenesis” (Eur J Med Chem, 2019)
